Measurements reported in ChEMBL document CHEMBL1151428, “Capability of 11 antipneumococcal antibiotics to select for resistance by multistep and single-step methodologies” (2007).
Values after ≈ are worked out from the molar mass of the structure shown.

Key:
Assay type in all cases: functional
Streptococcus pneumoniae [1] = test: Antimicrobial activity against drug-resistant Streptococcus pneumoniae isolate 24 after 50 passages with moxifloxacin measured after 10 antibiotic-free subculture by multi-step resistance selection technique
How it was run: (§1)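 Mutants selected by daily broth passage in subinhibitory drug in cation-adjusted Mueller-Hinton broth with 5% lysed horse blood. Stability was tested by 10 daily passages on blood agar without antibiotic, then macrodilution MIC.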

Streptococcus pneumoniae [2] = test: Antimicrobial activity against drug-resistant Streptococcus pneumoniae isolate 24 after 14 passages with Telithromycin measured after 10 antibiotic-free subculture by multi-step resistance selection technique; how it was run: as §1
Streptococcus pneumoniae [3] = test: Antimicrobial activity against drug-resistant Streptococcus pneumoniae isolate 1635 after 49 passages with clarithromycin measured after 10 antibiotic-free subculture by multi-step resistance selection technique
Streptococcus pneumoniae [4] = test: Antimicrobial activity against drug-resistant Streptococcus pneumoniae isolate 1635 after 14 passages with azithromycin measured after 10 antibiotic-free subculture by multi-step resistance selection technique; how it was run: as §1
Streptococcus pneumoniae [5] = test: Antimicrobial activity against drug-resistant Streptococcus pneumoniae isolate 1635 after 50 passages by multi-step resistance selection technique
How it was run: (§2)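 Daily serial passage in subinhibitory drug levels in 1 ml cation-adjusted Mueller-Hinton broth with 5% lysed horse blood; fresh broth for tigecycline. Each day, 10 μl were taken from the tube one to two dilutions below the MIC whose turbidity matched the growth control, and used to set the next MIC. MIC by macrodilution.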

Streptococcus pneumoniae [6] = test: Antimicrobial activity against drug-resistant Streptococcus pneumoniae isolate 1635 by NCCLS M7-A7 method
Streptococcus pneumoniae [7] = test: Antimicrobial activity against drug-resistant Streptococcus pneumoniae isolate 3243 after 41 passages with clarithromycin measured after 10 antibiotic-free subculture by multi-step resistance selection technique
Streptococcus pneumoniae [8] = test: Antimicrobial activity against drug-resistant Streptococcus pneumoniae isolate 3243 after 33 passages with azithromycin measured after 10 antibiotic-free subculture by multi-step resistance selection technique; how it was run: as §1
Streptococcus pneumoniae [9] = test: Antimicrobial activity against drug-resistant Streptococcus pneumoniae isolate 3243 after 29 passages with Telithromycin measured after 10 antibiotic-free subculture by multi-step resistance selection technique; how it was run: as §1
Streptococcus pneumoniae [10] = test: Antimicrobial activity against drug-resistant Streptococcus pneumoniae isolate 3676 after 50 passages with moxifloxacin measured after 10 antibiotic-free subculture by multi-step resistance selection technique
Streptococcus pneumoniae [11] = test: Antimicrobial activity against drug-resistant Streptococcus pneumoniae isolate 3274 after 48 passages with Telithromycin measured after 10 antibiotic-free subculture by multi-step resistance selection technique; how it was run: as §1
Streptococcus pneumoniae [12] = test: Antimicrobial activity against drug-resistant Streptococcus pneumoniae isolate 2527 after 14 passages with gemifloxacin measured after 10 antibiotic-free subculture by multi-step resistance selection technique; how it was run: as §1
Streptococcus pneumoniae [13] = test: Antimicrobial activity against drug-resistant Streptococcus pneumoniae isolate 2527 after 20 passages with azithromycin measured after 10 antibiotic-free subculture by multi-step resistance selection technique; how it was run: as §1
Streptococcus pneumoniae [14] = test: Antimicrobial activity against drug-resistant Streptococcus pneumoniae isolate 2527 by NCCLS M7-A7 method
Streptococcus pneumoniae [15] = test: Antimicrobial activity against drug-resistant Streptococcus pneumoniae isolate 2527 after 50 passages by multi-step resistance selection technique
How it was run: (§3)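 Daily serial passage in subinhibitory drug levels in 1 ml cation-adjusted Mueller-Hinton broth with 5% lysed horse blood; fresh broth for tigecycline. Each day, 10 μl were taken from the tube one to two dilutions below the MIC whose turbidity matched the growth control, and used to set the next MIC. […] MIC by macrodilution.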

Streptococcus pneumoniae [16] = test: Antimicrobial activity against drug-resistant Streptococcus pneumoniae isolate 3665 by NCCLS M7-A7 method
Streptococcus pneumoniae [17] = test: Antimicrobial activity against drug-resistant Streptococcus pneumoniae isolate 1077 after 49 passages with clindamycin measured after 10 antibiotic-free subculture by multi-step resistance selection technique
Streptococcus pneumoniae [18] = test: Antimicrobial activity against drug-resistant Streptococcus pneumoniae isolate 1077 after 29 passages with azithromycin measured after 10 antibiotic-free subculture by multi-step resistance selection technique; how it was run: as §1
Streptococcus pneumoniae [19] = test: Antimicrobial activity against drug-resistant Streptococcus pneumoniae isolate 1077 after 50 passages by multi-step resistance selection technique; how it was run: as §2
Streptococcus pneumoniae [20] = test: Antimicrobial activity against drug-resistant Streptococcus pneumoniae isolate 1077 by NCCLS M7-A7 method
Streptococcus pneumoniae [21] = test: Antimicrobial activity against drug-resistant Streptococcus pneumoniae isolate 1076 after 35 passages with moxifloxacin measured after 10 antibiotic-free subculture by multi-step resistance selection technique; how it was run: as §1
Streptococcus pneumoniae [22] = test: Antimicrobial activity against drug-resistant Streptococcus pneumoniae isolate 1076 by NCCLS M7-A7 method
Streptococcus pneumoniae [23] = test: Antimicrobial activity against drug-resistant Streptococcus pneumoniae isolate 1076 after 50 passages by multi-step resistance selection technique; how it was run: as §3
Streptococcus pneumoniae [24] = test: Antimicrobial activity against drug-resistant Streptococcus pneumoniae isolate 3009 after 19 passages with moxifloxacin measured after 10 antibiotic-free subculture by multi-step resistance selection technique; how it was run: as §1
Streptococcus pneumoniae [25] = test: Antimicrobial activity against drug-resistant Streptococcus pneumoniae isolate 3009 after 21 passages with gemifloxacin measured after 10 antibiotic-free subculture by multi-step resistance selection technique; how it was run: as §1
Streptococcus pneumoniae [26] = test: Antimicrobial activity against drug-resistant Streptococcus pneumoniae isolate 3009 after 50 passages by multi-step resistance selection technique; how it was run: as §3
Streptococcus pneumoniae [27] = test: Antimicrobial activity against drug-resistant Streptococcus pneumoniae isolate 1635 after 14 passages with clindamycin measured after 10 antibiotic-free subculture by multi-step resistance selection technique
Streptococcus pneumoniae [28] = test: Antimicrobial activity against drug-resistant Streptococcus pneumoniae isolate 37 by NCCLS M7-A7 method
Streptococcus pneumoniae [29] = test: Antimicrobial activity against drug-resistant Streptococcus pneumoniae isolate 37 after 50 passages by multi-step resistance selection technique
How it was run: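 Daily serial passage in broth at subinhibitory drug levels: 1 ml cation-adjusted Mueller-Hinton broth with 5% lysed horse blood; fresh broth for tigecycline. Each day 10 μl inoculum taken from the tube one to two dilutions below MIC matching growth-control turbidity, used to set next MIC.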

Streptococcus pneumoniae [30] = test: Antimicrobial activity against drug-resistant Streptococcus pneumoniae isolate 37 after 14 passages with Telithromycin measured after 10 antibiotic-free subculture by multi-step resistance selection technique
Streptococcus pneumoniae [31] = test: Antimicrobial activity against drug-resistant Streptococcus pneumoniae isolate 3413 after 30 passages with Telithromycin measured after 10 antibiotic-free subculture by multi-step resistance selection technique; how it was run: as §1
Streptococcus pneumoniae [32] = test: Antimicrobial activity against drug-resistant Streptococcus pneumoniae isolate 3676 after 44 passages with clarithromycin measured after 10 antibiotic-free subculture by multi-step resistance selection technique
Streptococcus pneumoniae [33] = test: Antimicrobial activity against drug-resistant Streptococcus pneumoniae isolate 3676 after 50 passages by multi-step resistance selection technique
How it was run: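 Daily serial passage in broth at subinhibitory drug levels: 1 ml cation-adjusted Mueller-Hinton broth with 5% lysed horse blood; fresh broth for tigecycline. Each day 10 μl inoculum taken from the tube one to two dilutions below MIC matching growth-control turbidity, used to set next MIC. Continued until ≥8-fold MIC rise, minimum 14, maximum 50 passages; MIC read by macrodilution.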

Streptococcus pneumoniae [34] = test: Antimicrobial activity against drug-resistant Streptococcus pneumoniae isolate 3665 after 38 passages with moxifloxacin measured after 10 antibiotic-free subculture by multi-step resistance selection technique
Streptococcus pneumoniae [35] = test: Antimicrobial activity against drug-resistant Streptococcus pneumoniae isolate 3665 after 26 passages with clarithromycin measured after 10 antibiotic-free subculture by multi-step resistance selection technique
Streptococcus pneumoniae [36] = test: Antimicrobial activity against drug-resistant Streptococcus pneumoniae isolate 3009 after 18 passages with levofloxacin measured after 10 antibiotic-free subculture by multi-step resistance selection technique; how it was run: as §1
Streptococcus pneumoniae [37] = test: Antimicrobial activity against drug-resistant Streptococcus pneumoniae isolate 3009 after 25 passages with clarithromycin measured after 10 antibiotic-free subculture by multi-step resistance selection technique

Row | SMILES | MIC (Streptococcus pneumoniae [1]) | MIC (Streptococcus pneumoniae [2]) | MIC (Streptococcus pneumoniae [3]) | MIC (Streptococcus pneumoniae [4]) | MIC (Streptococcus pneumoniae [5]) | MIC (Streptococcus pneumoniae [6]) | MIC (Streptococcus pneumoniae [7]) | MIC (Streptococcus pneumoniae [8]) | MIC (Streptococcus pneumoniae [9]) | MIC (Streptococcus pneumoniae [10]) | MIC (Streptococcus pneumoniae [11]) | MIC (Streptococcus pneumoniae [12]) | MIC (Streptococcus pneumoniae [13]) | MIC (Streptococcus pneumoniae [14]) | MIC (Streptococcus pneumoniae [15]) | MIC (Streptococcus pneumoniae [16]) | MIC (Streptococcus pneumoniae [17]) | MIC (Streptococcus pneumoniae [18]) | MIC (Streptococcus pneumoniae [20]) | MIC (Streptococcus pneumoniae [21]) | also measured
1 | C[C@@H](O)[C@H]1C(=O)N2C(C(=O)O)=C(SCCNC=N)C[C@H]12 [IMIPENEM ANHYDROUS] | 0.5 µg/mL (≈ 1.67 µM) | 0.25 µg/mL (≈ 0.835 µM) | 0.002 µg/mL (≈ 0.00668 µM) | 0.002 µg/mL (≈ 0.00668 µM) | 0.002 µg/mL (≈ 0.00668 µM) | 0.002 µg/mL (≈ 0.00668 µM) | 0.03 µg/mL (≈ 0.1 µM) | 0.03 µg/mL (≈ 0.1 µM) | 0.016 µg/mL (≈ 0.0534 µM) | 0.03 µg/mL (≈ 0.1 µM) | 0.016 µg/mL (≈ 0.0534 µM) | 0.125 µg/mL (≈ 0.418 µM) | 0.5 µg/mL (≈ 1.67 µM) | 0.25 µg/mL (≈ 0.835 µM) | 0.25 µg/mL (≈ 0.835 µM) | 0.03 µg/mL (≈ 0.1 µM) | 0.004 µg/mL (≈ 0.0134 µM) | 0.008 µg/mL (≈ 0.0267 µM) | 0.008 µg/mL (≈ 0.0267 µM) | 0.008 µg/mL (≈ 0.0267 µM) | MIC (Streptococcus pneumoniae [19]): 0.008 µg/mL (≈ 0.0267 µM); MIC (Streptococcus pneumoniae [22]): 0.008 µg/mL (≈ 0.0267 µM); MIC (Streptococcus pneumoniae [23]): 0.008 µg/mL (≈ 0.0267 µM); MIC (Streptococcus pneumoniae [24]): 0.008 µg/mL (≈ 0.0267 µM); MIC (Streptococcus pneumoniae [25]): 0.008 µg/mL (≈ 0.0267 µM); MIC (Streptococcus pneumoniae [26]): 0.008 µg/mL (≈ 0.0267 µM); MIC (Streptococcus pneumoniae [27]): 0.002 µg/mL (≈ 0.00668 µM); MIC (Streptococcus pneumoniae [28]): 0.5 µg/mL (≈ 1.67 µM); MIC (Streptococcus pneumoniae [29]): 0.5 µg/mL (≈ 1.67 µM); MIC (Streptococcus pneumoniae [30]): 0.25 µg/mL (≈ 0.835 µM); MIC (Streptococcus pneumoniae [31]): 0.125 µg/mL (≈ 0.418 µM); MIC (Streptococcus pneumoniae [32]): 0.016 µg/mL (≈ 0.0534 µM); MIC (Streptococcus pneumoniae [33]): 0.016 µg/mL (≈ 0.0534 µM); MIC (Streptococcus pneumoniae [34]): 0.03 µg/mL (≈ 0.1 µM); MIC (Streptococcus pneumoniae [35]): 0.03 µg/mL (≈ 0.1 µM)
2 | CC[C@H]1OC(=O)[C@H](C)C(=O)[C@H](C)[C@@H](O[C@@H]2O[C@H](C)C[C@H](N(C)C)[C@H]2O)[C@](C)(OC)C[C@@H](C)C(=O)[C@H](C)[C@H]2N(CCCCn3cnc(-c4cccnc4)c3)C(=O)O[C@]12C [TELITHROMYCIN] | 0.25 µg/mL (≈ 0.308 µM) | 16 µg/mL (≈ 19.7 µM) | 0.016 µg/mL (≈ 0.0197 µM) | 0.004 µg/mL (≈ 0.00493 µM) | 0.008 µg/mL (≈ 0.00985 µM) | 0.004 µg/mL (≈ 0.00493 µM) | 0.016 µg/mL (≈ 0.0197 µM) | 0.06 µg/mL (≈ 0.0739 µM) | 0.06 µg/mL (≈ 0.0739 µM) | 0.06 µg/mL (≈ 0.0739 µM) | 0.5 µg/mL (≈ 0.616 µM) | 0.004 µg/mL (≈ 0.00493 µM) | 0.03 µg/mL (≈ 0.0369 µM) | 0.004 µg/mL (≈ 0.00493 µM) | 0.016 µg/mL (≈ 0.0197 µM) | 0.125 µg/mL (≈ 0.154 µM) | 0.06 µg/mL (≈ 0.0739 µM) | 0.125 µg/mL (≈ 0.154 µM) | 0.004 µg/mL (≈ 0.00493 µM) | 1 µg/mL (≈ 1.23 µM) | MIC (Streptococcus pneumoniae [22]): 0.5 µg/mL (≈ 0.616 µM); MIC (Streptococcus pneumoniae [24]): 0.008 µg/mL (≈ 0.00985 µM); MIC (Streptococcus pneumoniae [36]): 0.016 µg/mL (≈ 0.0197 µM); MIC (Streptococcus pneumoniae [25]): 0.03 µg/mL (≈ 0.0369 µM); MIC (Streptococcus pneumoniae [37]): 0.06 µg/mL (≈ 0.0739 µM); MIC (Streptococcus pneumoniae [26]): 0.03 µg/mL (≈ 0.0369 µM); MIC (Streptococcus pneumoniae [27]): 0.008 µg/mL (≈ 0.00985 µM); MIC (Streptococcus pneumoniae [28]): 0.25 µg/mL (≈ 0.308 µM); MIC (Streptococcus pneumoniae [30]): 8 µg/mL (≈ 9.85 µM); MIC (Streptococcus pneumoniae [31]): 0.5 µg/mL (≈ 0.616 µM); MIC (Streptococcus pneumoniae [32]): 0.03 µg/mL (≈ 0.0369 µM); MIC (Streptococcus pneumoniae [34]): 0.125 µg/mL (≈ 0.154 µM); MIC (Streptococcus pneumoniae [35]): 0.06 µg/mL (≈ 0.0739 µM)
